Most compounds without a hit are left out; they make up all but 3.3% or so of the library.
PMI act satM6P: human PMI activators, high substrate, primary screen, biochemical, fluorescence intensity, near-saturating mannose 6-phosphate | Mannose-6-phosphate isomerase (Homo sapiens), P34949 | coupled PMI enzyme assay, resazurin fluorescence, 20 min; active compounds read high; 1 = untreated enzyme, 0 = substrate-free blank | activation factor at 20 µM | 190,000 compounds, 0.34% hits;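 active = activation factor of 2 or more at 20 µM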
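Material: human phosphomannose isomerase with PGI, G6PDH, diaphorase coupling enzymes / Reagent: Man-6-P substrate 1.0 mM / Dosing: single compound dose of 20 µM, 1% DMSO final / Incubation: enzyme reaction with compound 20 min at room temperature / Signal: resorufin fluorescence (Ex 544/Em 590 nm) from resazurin via diaphorase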
PMI activator: activators of human PMI, primary screen, biochemical, fluorescence intensity, near-Km mannose 6-phosphate | Mannose-6-phosphate isomerase (Homo sapiens), P34949 | purified human PMI, coupled resazurin fluorescence, 20 min; active compounds read high; 1 = vehicle control, 0 substrate-free wells | 190,000 compounds, 0.005% hits | activation factor at 20 µM;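 active = activation factor of 2 or more at 20 µM, relative to plate controls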
ABCB1 block: ABCB1 efflux pump inhibitors, primary screen, cell-based, multiplex, flow cytometry, ABCG2 counter-screen; CCRF-Adr cells, JC-1 efflux; ATP-dependent translocase ABCB1 (Homo sapiens), P08183; 190,000 compounds, 0.067% hits; inhibition, % at 6.6 µM; in the data active = inhibition above about 40%;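 note: higher value means more JC-1 retained so stronger ABCB1 efflux block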
ROMK primary: ROMK potassium channel modulators, primary screen, cell-based, thallium flux, MLSMR library; ATP-sensitive inward rectifier potassium channel 1 (Homo sapiens), P48048; Tet-inducible ROMK, thallium flux fluorescence; actives lie on both sides; B-score at 10 µM; 130,000 compounds, 2% hits;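 active = signal ratio slope over the read window, or its plate-corrected B-score, at least 3 SD from the plate mean, either direction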;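 note: B-score of the F/F0 ratio slope over 7 to 12 s after thallium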
KCC2 mod: KCC2 cotransporter modulators, thallium flux, primary screen, cell-based, HEK293 KCC2, FluoZin-2 fluorescence, MLSMR; Solute carrier family 12 member 5 (Homo sapiens), Q9H2X9; KCC2 cells, thallium flux FluoZin-2 fluorescence; B-score of Tl+ flux slope (higher = more flux/activation; lower = inhibition) at 10 µM; 190,000 compounds, 2.2% hits; AID 1456, 2008;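 active = thallium flux slope and its plate-corrected score both differing from the plate sample mean at a set confidence after two filtering rounds, in either direction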;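 note: slope of fluorescence scaled to starting intensity during 10 to 20 s after thallium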
Target sequence (Q9H2X9 whole entry, looked up): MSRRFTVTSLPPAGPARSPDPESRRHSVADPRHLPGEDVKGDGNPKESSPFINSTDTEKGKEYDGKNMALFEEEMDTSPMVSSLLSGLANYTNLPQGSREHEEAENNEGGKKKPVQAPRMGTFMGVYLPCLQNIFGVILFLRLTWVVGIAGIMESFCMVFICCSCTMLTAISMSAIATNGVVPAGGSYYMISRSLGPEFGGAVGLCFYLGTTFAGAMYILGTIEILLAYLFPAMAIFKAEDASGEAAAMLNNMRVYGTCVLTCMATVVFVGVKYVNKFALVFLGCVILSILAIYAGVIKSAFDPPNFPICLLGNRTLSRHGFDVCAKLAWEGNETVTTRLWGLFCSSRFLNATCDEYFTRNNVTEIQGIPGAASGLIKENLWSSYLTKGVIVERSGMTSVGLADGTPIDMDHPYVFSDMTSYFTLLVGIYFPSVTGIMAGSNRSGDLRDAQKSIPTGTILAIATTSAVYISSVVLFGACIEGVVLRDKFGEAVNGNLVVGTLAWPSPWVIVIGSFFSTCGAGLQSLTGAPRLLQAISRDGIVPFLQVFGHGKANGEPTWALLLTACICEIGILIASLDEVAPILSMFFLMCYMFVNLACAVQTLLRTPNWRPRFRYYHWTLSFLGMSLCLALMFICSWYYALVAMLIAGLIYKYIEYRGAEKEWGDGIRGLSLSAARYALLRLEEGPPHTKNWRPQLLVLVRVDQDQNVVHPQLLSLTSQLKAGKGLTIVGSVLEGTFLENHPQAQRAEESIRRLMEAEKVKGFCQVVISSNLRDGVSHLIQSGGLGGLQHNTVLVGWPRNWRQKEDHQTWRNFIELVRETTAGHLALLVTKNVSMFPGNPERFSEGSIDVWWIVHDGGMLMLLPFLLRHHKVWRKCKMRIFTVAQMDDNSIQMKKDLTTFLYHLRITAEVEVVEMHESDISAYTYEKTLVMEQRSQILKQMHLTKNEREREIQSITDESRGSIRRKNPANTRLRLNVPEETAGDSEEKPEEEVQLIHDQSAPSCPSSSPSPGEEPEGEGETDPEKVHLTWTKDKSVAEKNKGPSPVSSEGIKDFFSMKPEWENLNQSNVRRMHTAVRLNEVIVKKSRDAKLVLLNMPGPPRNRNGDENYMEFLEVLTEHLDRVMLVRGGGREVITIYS
ABCG2 inh: ABCG2 efflux pump inhibitors, primary screen, multiplex with ABCB1, IgMXP3 cells, flow cytometry; Broad substrate specificity ATP-binding cassette transporter ABCG2 (Homo sapiens), Q9UNQ0; JC-1 efflux; inhibition, % at 6.6 µM; 190,000 compounds, 0.1% hits; AID 1325, 2008;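 active = inhibition above 80%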
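System: two drug-resistant human cell lines, ABCG2 and ABCB1; controls: nicardipine high and DMSO low controls; times: 10 min exposure at 25 °C with rotation, no wash; detection: flow cytometry of retained JC-1 fluorescence; read-out basis: percent efflux inhibition, scaled nicardipine 100% to DMSO 0%; doses: one concentration, 6.6 µM final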
KCC2 secondary: KCC2 modulators in sodium-free buffer, confirmation, cell-based, HEK293 KCC2, thallium flux, secondary assay; shares compounds with KCC2 mod; FluoZin2 fluorescence; active compounds read high; normalised thallium flux (F/F0 slope) at 10 µM; 3,700 compounds, 15% hits; AID 1713, 2009;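 active = thallium flux slope above the same plate's solvent-only control mean plus 3 SD; inconclusive = the two replicate wells disagree; inactive = no significant difference from solvent-only control wells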
KCC2 bumet counter: thallium flux persisting under bumetanide in KCC2 cells, confirmation, counter-screen for KCC2 modulator project, cell-based, HEK293 KCC2, FluoZin2, secondary assay 3. shares compounds with KCC2 mod. HEK293-KCC2 + bumetanide/ouabain; active compounds read high. normalized thallium flux at 10 µM. 3,700 compounds, 49% hits. AID 1714, 2009;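 active = thallium entry rate above the same plate's blocked-transporter control wells by more than 3 SD; inconclusive = the two repeat wells disagree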;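 note: raw slope of fluorescence over initial fluorescence between 10 and 20 s after thallium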
KCC2 sec2: KCC2 modulators without ouabain present, confirmation, cell-based, HEK293 KCC2, thallium flux, FluoZin2, secondary assay 2; thallium flux FluoZin2 fluorescence; actives lie on both sides; F/F0 rise rate, 10–20 s post-thallium; shares compounds with KCC2 mod; normalized thallium flux at 10 µM; 3,700 compounds, 23% hits;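 active = thallium flux slope more than 3 SD above or below the plate's solvent-only control mean, mostly below; inconclusive = the two repeat wells disagreed; inactive = no significant shift from solvent-only controls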
HEK293 Tl flux: thallium flux modulation in parental HEK cells, confirmation, counter-screen for KCC2 modulator project, cell-based, counterscreen 1 | AID 1716, 2009 | thallium flux rate (normalised fluorescence) at 10 µM | shares compounds with KCC2 mod | 3,700 compounds, 46% hits | HEK293 parental cells, thallium flux FluoZin2, ouabain; baseline-ratio fluorescence slope, 10–20 s after thallium;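 active = thallium flux rate significantly above the same plate's solvent-only control wells, beyond their mean plus 3 SD; inconclusive = the two replicate wells gave conflicting results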
KCC2 retest ouab: KCC2 inhibitors and activators, ouabain retest, confirmation, HEK-KCC2 cells; HEK293-KCC2, thallium flux FluoZin2 fluorescence; bidirectional: low = inhibitor, high = activator; 3,700 compounds, 48% hits; shares compounds with KCC2 mod; AID 1717, 2009; raw Tl+ flux slope (below DMSO = inhibition, above = activation) at 10 µM;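 active = thallium flux slope beyond 3 SD from same-plate DMSO control mean in most replicates, usually higher, sometimes lower; inconclusive = repeat tests gave conflicting results; inactive = no significant difference from controls in most replicates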;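 note: slope of initial-normalized fluorescence between seconds 10 and 20 after thallium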
HEK counter2: native HEK Tl+ uptake effects, second counter-screen – HEK cells, counterscreen 2, counter-screen for KCC2 modulator project, confirmation. shares compounds with KCC2 mod. HEK293 parental, thallium flux FluoZin-2 fluorescence slope. thallium flux slope at 10 µM. 3,700 compounds, 33% hits. AID 1718, 2009;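 active = thallium flux slope above the same plate's solvent-control mean plus 3 SD in both duplicate wells; inconclusive = duplicate wells that disagreed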;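 note: run without ouabain in cells lacking the KCC2 cotransporter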
Large screens that a line does not name were inactive (follow-up assays come after a bar, where shown).

Cc1ccc2nc(N/C(=N/S(=O)(=O)c3ccc(F)cc3)c3ccccc3)sc2c1	KCC2 mod 4.5 | KCC2 secondary inactive | KCC2 bumet counter inactive | KCC2 sec2 inactive | HEK293 Tl flux inconclusive | KCC2 retest ouab inactive | HEK counter2 inconclusive
COc1cc(C(=O)Nc2ccc(NC(C)=O)cc2)ccc1OCc1ccccc1	none
O=C(CSc1nnc(Cc2ccccc2)o1)c1cc(F)ccc1F	KCC2 mod -7.1 | KCC2 secondary 0.0039 | KCC2 bumet counter inactive | KCC2 sec2 0.02 | HEK293 Tl flux inconclusive | KCC2 retest ouab 0.012 | HEK counter2 inactive
O=C(Nc1ccccc1C(=O)O)c1ccc(NC(=O)c2ccc(Br)o2)cc1	none
Cc1nn(-c2ccccc2)c2nc(C(Cl)(Cl)Cl)[nH]c(=O)c12	KCC2 mod 91 (no result: PMI act satM6P, PMI activator, ABCB1 block, ROMK primary, ABCG2 inh) | KCC2 secondary inactive | KCC2 bumet counter 0.071 | KCC2 sec2 inconclusive | HEK293 Tl flux 0.064 | KCC2 retest ouab 0.065 | HEK counter2 0.05
O/N=C(/CCc1ccccc1)c1ccc2c(c1)OCCO2	none
COc1ccc(N2CCN(C(c3cccc(OC)c3OC)c3nnnn3C3CCCC3)CC2)cc1 (configuration not stated)	none (no result: ROMK primary)
O=C(N/N=C/c1ccccn1)c1cc(-c2ccc(Cl)cc2)nc2ccccc12	KCC2 mod 7.5 | KCC2 secondary inconclusive | KCC2 bumet counter 0.042 | KCC2 sec2 inactive | HEK293 Tl flux 0.018 | KCC2 retest ouab inactive | HEK counter2 inconclusive
Cc1ccc(S(=O)(=O)/N=C(/NC(=S)Nc2cccc(C)c2)c2ccccc2)cc1	KCC2 mod 20 | KCC2 secondary inactive | KCC2 bumet counter 0.03 | KCC2 sec2 0.042 | HEK293 Tl flux 0.022 | KCC2 retest ouab 0.035 | HEK counter2 0.024
CN(C)c1ccc(/C=N/n2c(-c3cccnc3)n[nH]c2=S)cc1	none
COc1ccc(-c2cn(-c3ccc(C)cc3)c(=O)n2CC(=O)Nc2ccc(OC)cc2OC)cc1	none (no result: KCC2 mod) | KCC2 secondary inactive | KCC2 bumet counter inactive | KCC2 sec2 inactive | HEK293 Tl flux inactive | KCC2 retest ouab inactive | HEK counter2 inactive
Cc1ccc2c(Cl)cc(Cl)c(OCC(=O)N(C(C)C)C(C)C)c2n1	KCC2 mod 4 (no result: ROMK primary) | KCC2 secondary inactive | KCC2 bumet counter 0.014 | KCC2 sec2 inactive | HEK293 Tl flux 0.011 | KCC2 retest ouab inactive | HEK counter2 inactive
CCOC(=O)N1CCC(Nc2c(N3CCN(c4cccc(C(F)(F)F)c4)CC3)c(=O)c2=O)CC1	none
CCc1ccc(Nc2nnc(SCc3cc(=O)n4ccsc4n3)s2)cc1	KCC2 mod -8.47 | KCC2 secondary inactive | KCC2 bumet counter inactive | KCC2 sec2 0.0208 | HEK293 Tl flux inactive | KCC2 retest ouab 0.0115 | HEK counter2 inactive
COc1c(S(=O)(=O)n2nc(C)cc2C)ccc(Cl)c1Cl	none (no result: ROMK primary, KCC2 mod)
CCOc1ccc(NC(=S)NNC(=S)Nc2cccc(C(F)(F)F)c2)cc1	none (no result: PMI act satM6P, PMI activator, ABCB1 block, ROMK primary, ABCG2 inh)
O=C1CC(C(=O)Nc2ccccc2)S/C(=N\NC(=O)c2ccccc2Cl)N1 (configuration not stated)	none
CN1CCN(C(=S)NC(=O)c2ccc(Cl)cc2)CC1	KCC2 mod 14 (no result: ROMK primary) | KCC2 secondary inactive | KCC2 bumet counter 0.02 | KCC2 sec2 inactive | HEK293 Tl flux 0.018 | KCC2 retest ouab 0.029 | HEK counter2 0.017
O=c1c(/C=N/OCc2ccc(Cl)cc2Cl)c[nH]n1-c1cccc(Cl)n1	KCC2 mod 37 | KCC2 secondary inactive | KCC2 bumet counter 0.077 | KCC2 sec2 0.075 | HEK293 Tl flux 0.071 | KCC2 retest ouab 0.073 | HEK counter2 0.066
O=C(OCCNc1ccc(C(F)(F)F)cc1[N+](=O)[O-])c1cc2ccccc2oc1=O	none (no result: PMI act satM6P, PMI activator, ABCB1 block, ROMK primary, ABCG2 inh)
COc1ccc(C2CC(=O)c3sc(NC(C)=O)nc3C2)cc1 (configuration not stated)	none
O=C(NC(=S)Nc1nc(-c2ccccc2)cs1)c1ccco1	KCC2 mod 16 | KCC2 secondary inconclusive | KCC2 bumet counter 0.045 | KCC2 sec2 inactive | HEK293 Tl flux 0.02 | KCC2 retest ouab 0.032 | HEK counter2 0.012
COc1cc2[nH]c(=O)c(C(=O)NCCCN3CCOCC3)c(O)c2cc1OC	none
O=c1/c(=C\c2cccc(O)c2)sc2nc(-c3ccccc3)c(-c3ccccc3)n12	none (no result: PMI act satM6P, PMI activator, ABCB1 block, ROMK primary, ABCG2 inh)
O=C(Nc1nc2ccc(F)cc2s1)c1ccccn1	KCC2 mod 60 | KCC2 secondary inactive | KCC2 bumet counter 0.096 | KCC2 sec2 0.061 | HEK293 Tl flux 0.056 | KCC2 retest ouab 0.076 | HEK counter2 0.052
CC(=O)c1ccc(NC(=O)C(C)NCc2ccccc2Cl)cc1 (configuration not stated)	none
O=C(NCc1ccccn1)NC12CC3CC(CC(C3)C1)C2	none (no result: ROMK primary)

Screening data from PubChem.
